Source: PubChem (several laboratories)
Only some compounds are listed: those with a hit (about 4.1% of all), similar ones and a draw of the others.
MEKK2wt PB1 HTS: modulators of MEK5 binding to wildtype MEKK2, primary screen, biochemical, multiplex bead flow cytometry, Alexa488-MEK5. Mitogen-activated protein kinase kinase kinase 2 (Homo sapiens), Q9Y2U5. Alexa488-MEK5 binding to MEKK2 WT; actives lie on both sides. binding response (% of control), % at 10 µM. 290,000 compounds, 1.1% hits; in the data active means binding response below about 67% or above about 130%
T cruzi repl: inhibitors of intracellular T. cruzi growth, primary screen, luminescence, NIH3T3 host cells. T. cruzi beta-gal in NIH3T3, 90 h. inhibition, % (concentration not given with the values). 300,000 compounds, 1.4% hits. AID 1885, 2009;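 active means mean inhibition across valid replicates above about 55%, limit read from the data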;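 further: signal also drops with host cell toxicity which is not excluded here; 0% = plate median of DMSO wells and 100% = zero luminescence signal; higher percent means less beta-gal luminescence so fewer parasites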
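System: mouse NIH/3T3 fibroblasts infected with β-gal-expressing T. cruzi Tulahuen C4 / Input: NIH/3T3 cells, 5,000 per well / Buffer or medium: Low-serum DMEM with 2% FBS / Probe or stimulus: 5000 reporter trypomastigotes per well / Schedule: ≥90 h infection period, 3 h prior cell attachment / Measured by: GalScreen luminescence, 60 min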
NS3 helicase inh: inhibitors of HCV NS3 helicase, primary screen, biochemical, Cy5 molecular beacon fluorescence | Hepatitis C virus NS3 helicase | NS3 helicase DNA unwinding | inhibition, % at 10.9 µM | 290,000 compounds, 0.56% hits | AID 1800, 2009;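 active means inhibition above the mean of all tested compounds plus 3 SD, set per campaign, cut at about 35% in these data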;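 further: 0% = DMSO wells and 100% = thioflavine S control wells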
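Test system: hepatitis C virus NS3 helicase domain fragment enzyme. Also added: annealed dual-labelled DNA beacon duplex, ATP-started. Timing: 60 min unwinding reaction at 25 °C after ATP addition. Technique: Cy5 fluorescence. Measure: % inhibition of unwinding.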
MEKK2mut PB1 HTS: MEK5 binding signal on mutant MEKK2 PB1, primary screen, biochemical, multiplex bead flow cytometry, Alexa488-MEK5 | Alexa488-MEK5 binding to MEKK2 mutant | percent response, % at 10 µM | 290,000 compounds, 0.35% hits | AID 1530, 2009; in the data active means percent response above about 24%, passing the limit was not always enough
MEKK3 PB1 HTS: modulators of MEKK3-MEK5 PB1 binding, primary screen, biochemical, wildtype MEKK3, multiplex bead flow cytometry, Alexa488-MEK5 | binding response (% of control), % at 10 µM | Mitogen-activated protein kinase kinase kinase 3 (Homo sapiens), Q99759 | bead-based flow cytometry, Alexa488-MEK5 binding to MEKK3; actives lie on both sides; 0 = blocked by unlabeled MEK5, 100 = vehicle | 290,000 compounds, 1.4% hits;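 active means binding response more than 3 SD above or below the average of its plate-row segment, actives on both sides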;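 further: Alexa488 bead fluorescence after subtracting the streptavidin-only scavenger bead signal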
Target sequence (Q99759 whole entry, looked up): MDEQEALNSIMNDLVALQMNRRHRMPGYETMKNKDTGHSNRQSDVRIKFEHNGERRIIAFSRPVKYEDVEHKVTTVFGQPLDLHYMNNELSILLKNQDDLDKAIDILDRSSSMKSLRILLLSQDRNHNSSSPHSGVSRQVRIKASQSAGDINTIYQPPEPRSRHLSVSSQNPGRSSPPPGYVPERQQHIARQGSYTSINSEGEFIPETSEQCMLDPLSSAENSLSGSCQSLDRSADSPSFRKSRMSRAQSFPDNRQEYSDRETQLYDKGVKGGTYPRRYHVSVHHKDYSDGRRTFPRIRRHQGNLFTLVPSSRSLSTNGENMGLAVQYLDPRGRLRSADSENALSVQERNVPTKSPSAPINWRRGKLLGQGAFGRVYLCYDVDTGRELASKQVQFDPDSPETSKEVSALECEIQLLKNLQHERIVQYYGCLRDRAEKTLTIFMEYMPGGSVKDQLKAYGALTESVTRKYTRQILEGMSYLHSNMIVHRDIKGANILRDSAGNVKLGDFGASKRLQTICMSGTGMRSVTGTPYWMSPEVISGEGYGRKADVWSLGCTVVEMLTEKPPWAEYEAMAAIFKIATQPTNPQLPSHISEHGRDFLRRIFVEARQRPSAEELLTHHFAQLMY
FID counter: compounds displacing fluorescent DNA intercalator, primary screen, artefact control for HCV NS3 helicase inhibitor project, biochemical, FID fluorescence; DNA fluorescent intercalator displacement; inhibition, % at 7.9 µM; 290,000 compounds, 0.17% hits; in the data active means inhibition above about 37%;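 further: 0% = vehicle and 100% = reference compound; higher means more ethidium bromide displaced from hairpin DNA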
Starred values were filed as active, the others as inactive; . = not tested or not shown; ! = a repeat was not active; [ ] = remark or other dose.

SMILES	MEKK2wt PB1 HTS	T cruzi repl	NS3 helicase inh	MEKK2mut PB1 HTS	MEKK3 PB1 HTS	FID counter
CC(=O)NCCC(=O)Nc1nc(-c2ccc3ccccc3c2)cs1	98.0	59.7*	-4.5	1.0	104.0	-26.5
CC1=NN(c2nc(-c3ccc(C)cc3)cs2)C(=O)C1N=Nc1ccccc1O (configuration not stated)	88.0	54.8*	11.7	-11.0	99.0	-1.0
O=[N+]([O-])c1ccc(N/N=C/c2sc(N3CCOCC3)nc2-c2ccccc2)c(S(=O)(=O)Nc2ccccc2Cl)c1	.	.	11.5	63.0*	91.0	2.3
CCOC(=O)N1CCC(N2CCCC(C(=O)c3ccc4cc(OC)ccc4c3)C2)CC1 (configuration not stated)	98.0	56.3*	-23.3	-10.0	96.0	11.9
CCOc1ccc(N(CC(=O)NC2CCCC2)C(=O)CSc2nnc(COc3ccccc3)o2)cc1	96.0	21.3	-0.9	2.0	100.0	-11.5
O=C(NCCc1ccccc1)c1ccc2c(=O)[nH]c3c(C(=O)NCC4CCCO4)sc(=S)n3c2c1 (configuration not stated)	94.0	-6.2	-35.1	-10.0	97.0	48.7*
CC(C)(C)C(=O)Cn1ncc(Br)c(Br)c1=O	96.0	61.3*	-0.6	-4.0	98.0	-4.1
O=C(Nc1ccc(F)cc1F)N1CCCCC1c1cccnc1 (configuration not stated)	102.0	56.8*	3.5	0.0	100.0	2.7
Cc1ccccc1NC(=O)c1cc[n+]([O-])cc1	169.0*	-12.5	4.4	18.0	104.0	-1.2
Cc1cc(C)c2nc(N(CCCN(C)C)C(=O)c3ccc(S(=O)(=O)N4CC(C)OC(C)C4)cc3)sc2c1 (configuration not stated)	.	59.5*	.	.	.	.
Cc1ccc(NC(=O)CCCCCNS(=O)(=O)c2ccc(C)cc2)cc1	104.0	10.4	-3.5	0.0	102.0	-27.6
Cn1cc(CN2CCC(n3nccc3NC(=O)c3ccccc3Cl)CC2)c2ccccc21	155.0*	30.2	-32.1	19.0	103.0	20.5
CN(C)CCCN(C(=O)c1ccc(S(=O)(=O)N2CCc3ccccc3C2)cc1)c1nc2ccc(F)cc2s1	252.0*	24.8	-37.6	71.0*	116.0	41.1*
O=[N+]([O-])c1cccc(S(=O)(=O)N2CCC(c3nc(-c4ccncc4)no3)CC2)c1	105.0	60.6*	-3.5	3.0	106.0	-6.6
CC[C@@H]1[C@H]2CCCC(=O)N3CC[C@@H](C[C@@H]1Nc1ccccc1)[C@@H]23	104.0	4.1	-14.1	-2.0	103.0	-33.6
CN1CCN(C(=S)C(=O)Nc2ccc(Br)cc2)CC1	103.0	9.5	7.7	2.0	106.0	5.3
O=C(c1nnsc1S(=O)c1ccc(Cl)cc1)N1CCOCC1 (configuration not stated)	98.0	62.5*	-4.3	-2.0	103.0	1.5
COc1ccccc1C(=O)NC(=S)Nc1ccc(N2CCCC2)cc1	103.0	55.9*	-13.3	-1.0	104.0	-1.7
CCOc1ccc(NC(=O)CN(C)C(=O)c2sc3ccccc3c2Cl)cc1OCC	.	-0.4	.	.	.	.
Cc1cc(Br)ccc1OCCNCc1ccccc1	126.0	11.9	-35.3	19.0	103.0	37.5*
Cc1ccc2c(c1)c(/C=C/c1cc[n+](C)cc1)c(C)n2C	117.0	66.2*	-18.3	-11.0	101.0	-41.4
Clc1ccc2c(N/N=C/c3ccccc3Br)ccnc2c1	85.0	55.5*	-2.5	-2.0	70.0*[inhibitor]	1.3
CC(C)(C)c1ccc(C(=O)N2CCN(CCNC(=O)C(=O)NCc3ccc(Cl)cc3)CC2)cc1	98.0	65.8*	-18.2	5.0	95.0	-41.2
COCCCNC(=O)c1ccc2c(=O)n(Cc3ccc(Cl)cc3)c(=S)[nH]c2c1	103.0	1.0	-7.5	3.0	105.0	-13.4
FC(F)(F)c1cnc(Sc2nc3nccc(-c4ccc(Cl)cc4)n3n2)c(Cl)c1	.	55.5*	-1.1	.	.	-2.0
SMILES	MEKK2wt PB1 HTS	T cruzi repl	NS3 helicase inh	MEKK2mut PB1 HTS	MEKK3 PB1 HTS	FID counter
CC1CCN(CCNC(=O)c2ccc3c(=O)n(Cc4ccc(Cl)cc4)c(=S)[nH]c3c2)CC1	175.0*	25.1	-74.0	39.0*	101.0	14.7
N#CCCN(Cc1cccnc1)C(=S)NC(=O)C1CC1	95.0	-14.4	-1.1	-6.0	97.0	-8.1
CC(C)Oc1ccc(CNC(=O)CC(c2ccccc2)c2cc(Cl)ccc2O)cc1 (configuration not stated)	91.0	56.4*	-4.0	-2.0	92.0	-19.6
CC[n+]1c(/C=C/C=C/N(C(C)=O)c2ccccc2)sc2cc(OC)ccc21	11.0*	.	12.9	15.0	89.0	-18.7
COc1ccc(CCNC(=O)c2cc(S(=O)(=O)N3CCOCC3)cn2C)cc1OC	103.0	-4.9	-1.4	3.0	101.0	-22.7
COc1ccccc1C(=O)N/C(=C\c1ccc(Br)cc1)C(=O)NCCCO	103.0	1.0	7.3	-3.0	98.0	-14.7
O=C(COC(=O)CCNS(=O)(=O)c1ccccc1)NC(=O)c1ccccc1	.	-6.8	.	.	.	.
CC1CCN(Cc2c(C(=O)N/N=C/c3cc(Cl)ccc3O)nnn2-c2nonc2N)CC1	96.0	60.6*	-7.5	-3.0	101.0	-12.1
COc1ccc(C(=O)C[n+]2cc(-c3ccc(OC)cc3)n3c2CCCC3)cc1	90.0	62.2*!	-56.4	-2.0	101.0	9.6
COc1cccc(-n2c(CN3CCN(c4cccc(C)c4)C(C)C3)nc3ccc([N+](=O)[O-])cc3c2=O)c1 (configuration not stated)	95.0	59.3*	10.0	-2.0	98.0	0.6
COc1ccc(-c2c[n+](CC(=O)c3cccs3)c3n2CCC3)cc1	104.0	0.1	-13.9	-8.0	93.0	0.5
CNC(=O)c1ccsc1NC(=O)CS(=O)(=O)c1ccc(Cl)cc1	95.0	-8.2	9.8	0.0	95.0	-11.5
COc1ccc(C(=O)C(=O)c2ccc(OCCO)cc2)cc1	.	-10.6	.	.	.	.
CCN1/C(=C/C=C/c2oc3ccc(-c4ccccc4)cc3[n+]2CC)Oc2ccc(-c3ccccc3)cc21	.	89.8*	-35.0	.	.	-155.8
Cc1ccc(NS(=O)(=O)c2c(C)nc3sccn3c2=O)cc1C	101.0	19.7	6.4	2.0	102.0	-17.0
Cc1ccc(-c2c[n+](CC(=O)c3cccs3)c3n2CCC3)cc1	108.0	0.2	-25.0	10.0	109.0	18.8
